Entries after “also recorded” stand apart in the source; their conditions may differ. Marks after values point to notes of the source that are not given here.
Key:
[1] = system: patients with advanced solid tumors; experiment: Dose-limiting toxicities and maximum tolerated dose, dose-escalation phase; type: in vivo
Plasma pharmacokinetics = type: in vivo, human; conditions: for AUC(0-t): 40 mg, Mean AUC24h, 40 mg once daily, dose expansion
advanced solid tumors = experiment: Tumor response, dose-escalation cohorts; type: in vivo, human; conditions: for Best overall response: Complete response / Best overall response: Partial response / Best overall response: Progressive disease / Best overall response: Stable disease / Best overall response: Unable to evaluate: Central read, RECIST 1.1
Outline: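 Adults with refractory advanced solid tumours took the drug orally once each morning on days 1–4 of 14-day cycles, fasting from 2 h predose (water only) until 1 h postdose. Doses were 1–30 mg (and 25 mg) without G-CSF, or 30–50 mg with subcutaneous G-CSF (300 or 480 µg daily). Scans were read centrally by RECIST 1.1 and locally by RECIST 1.0, with GCIG criteria for ovarian tumours.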

[2] = system: taxane-resistant triple-negative breast cancer; experiment: Tumor response, dose-expansion TNBC cohort; type: in vivo, human
[3] = system: castration-resistant and taxane- or cisplatin/etoposide-resistant prostate cancer; experiment: Tumor response, dose-expansion CRPC cohort; type: in vivo, human
p-histone H3 = conditions: not measured in this study; no reference given; cited from earlier work
[4] = system: cell lines from a variety of tumor types including several that were resistant to paclitaxel; conditions: preclinical; cited from earlier work
[5] = system: xenografts of diverse tumor types that were resistant to either docetaxel or paclitaxel; conditions: mouse models; cited from earlier work
[6] = system: breast cancer cell lines with TP53 loss of function mutations; conditions: cited from earlier work
[7] = escalation 30 mg + G-CSF (n = 6)
[8] = escalation 35 mg + G-CSF (n = 3)
[9] = escalation 40 mg + G-CSF (n = 11)
[10] = escalation 50 mg + G-CSF (n = 4)
[11] = escalation 1, 2, 4, 8 mg (n = 4)
[12] = Central read, RECIST 1.1, expansion 40 mg + G-CSF, TNBC (n = 14)
[13] = Local read, RECIST 1.0, expansion 40 mg + G-CSF, TNBC (n = 14)
[14] = Central read, RECIST 1.1, expansion 40 mg + G-CSF, CRPC (n = 12)
[15] = Local read, RECIST 1.0, expansion 40 mg + G-CSF, CRPC (n = 12)

Which results are given for Cc1csc(-c2nnc(Nc3ccc(Oc4ncccc4-c4ccnc(N)n4)cc3)c3ccccc23)c1 [AMG 900]?
DLTs overall ([1]; in vivo): nine DLTs were reported in eight patients; Maximum tolerated dose (MTD) and recommended phase 2 dose ([1]; with G-CSF, daily, 4 days on, 10 days off): 40 mg; Maximum tolerated dose (MTD) ([1]; with G-CSF, oral, 4 days on/10 days off): 40 mg/day; Maximum tolerated dose (MTD) ([1]; without G-CSF, daily, 4 days on, 10 days off): 25 mg; Maximum tolerated dose (MTD) ([1]; without G-CSF, oral, 4 days on/10 days off): 25 mg/day; Accumulation based on AUC8h (Plasma pharmacokinetics; cycle 1 day 1 to cycle 1 day 4, all dose cohorts): < 2 fold; Tmax (Plasma pharmacokinetics; human, plasma, oral): 1 to 3 h; half-life (Plasma pharmacokinetics; human, plasma, oral): 6 to 9 h; AUC(0-t) (Plasma pharmacokinetics; human, plasma, oral, CRPC): 7700 ng·h/mL; AUC(0-t) (Plasma pharmacokinetics; human, plasma, oral, TNBC): 10600 ng·h/mL; AUC(0-t) (Plasma pharmacokinetics; human, plasma, oral, ovarian cancer cohort): 12900 ng·h/mL; Mean exposure (AUC24h) versus dose (Plasma pharmacokinetics; oral, 1 to 50 mg): increased as the dose increased; Duration of stable disease, one patient with medullary thyroid cancer (advanced solid tumors; 24 mg): > 3.5 years; Tumor response, one patient with clear-cell endometrial cancer (advanced solid tumors; 30 mg + G-CSF): partial response per RECIST 1.0 (local read) that was not confirmed per RECIST 1.1 (central read); Tumor response, one patient with ovarian cancer (advanced solid tumors; 30 mg, RECIST 1.1 and GCIG criteria (central read)): partial response; Best overall response: Complete response (advanced solid tumors; escalation 16 mg (n = 3)): 0 Patients (%); Best overall response: Partial response (advanced solid tumors; escalation 16 mg (n = 3)): 0 Patients (%); Best overall response: Progressive disease (advanced solid tumors; escalation 16 mg (n = 3)): 0 Patients (%); Best overall response: Stable disease (advanced solid tumors; escalation 16 mg (n = 3)): 2 (67) Patients (%); Best overall response: Unable to evaluate (advanced solid tumors; escalation 16 mg (n = 3)): 1 (33) Patients (%); Best overall response: Complete response (advanced solid tumors; escalation 24 mg (n = 6)): 0 Patients (%); Best overall response: Partial response (advanced solid tumors; escalation 24 mg (n = 6)): 0 Patients (%); Best overall response: Progressive disease (advanced solid tumors; escalation 24 mg (n = 6)): 1 (17) Patients (%); Best overall response: Stable disease (advanced solid tumors; escalation 24 mg (n = 6)): 5 (83) Patients (%); Best overall response: Unable to evaluate (advanced solid tumors; escalation 24 mg (n = 6)): 0 Patients (%); Best overall response: Complete response (advanced solid tumors; escalation 25 mg (n = 7)): 0 Patients (%); Best overall response: Partial response (advanced solid tumors; escalation 25 mg (n = 7)): 0 Patients (%); Best overall response: Progressive disease (advanced solid tumors; escalation 25 mg (n = 7)): 1 (14) Patients (%); Best overall response: Stable disease (advanced solid tumors; escalation 25 mg (n = 7)): 4 (57) Patients (%); Best overall response: Unable to evaluate (advanced solid tumors; escalation 25 mg (n = 7)): 2 (29) Patients (%); Best overall response: Complete response (advanced solid tumors; escalation 30 mg (n = 6)): 0 Patients (%); Best overall response: Progressive disease (advanced solid tumors; escalation 30 mg (n = 6)): 1 (17) Patients (%); Best overall response: Stable disease (advanced solid tumors; escalation 30 mg (n = 6)): 3 (50) Patients (%); Best overall response: Unable to evaluate (advanced solid tumors; escalation 30 mg (n = 6)): 1 (17) Patients (%); Best overall response: Partial response (advanced solid tumors; escalation 30 mg (n = 6), patient also had a response by GCIG CA 125 criteria): 1 (17)^b Patients (%); Best overall response: Complete response (advanced solid tumors; [7]): 0 Patients (%); Best overall response: Partial response (advanced solid tumors; [7]): 0 Patients (%); Best overall response: Progressive disease (advanced solid tumors; [7]): 3 (50) Patients (%); Best overall response: Stable disease (advanced solid tumors; [7]): 3 (50) Patients (%); Best overall response: Unable to evaluate (advanced solid tumors; [7]): 0 Patients (%); Best overall response: Complete response (advanced solid tumors; [8]): 0 Patients (%); Best overall response: Partial response (advanced solid tumors; [8]): 0 Patients (%); Best overall response: Progressive disease (advanced solid tumors; [8]): 2 (67) Patients (%); Best overall response: Stable disease (advanced solid tumors; [8]): 1 (33) Patients (%); Best overall response: Unable to evaluate (advanced solid tumors; [8]): 0 Patients (%); Best overall response: Complete response (advanced solid tumors; [9]): 0 Patients (%); Best overall response: Partial response (advanced solid tumors; [9]): 0 Patients (%); Best overall response: Progressive disease (advanced solid tumors; [9]): 2 (18) Patients (%); Best overall response: Stable disease (advanced solid tumors; [9]): 7 (64) Patients (%); Best overall response: Unable to evaluate (advanced solid tumors; [9]): 2 (18) Patients (%); Best overall response: Complete response (advanced solid tumors; [10]): 0 Patients (%); Best overall response: Partial response (advanced solid tumors; [10]): 0 Patients (%); Best overall response: Progressive disease (advanced solid tumors; [10]): 0 Patients (%); Best overall response: Stable disease (advanced solid tumors; [10]): 2 (50) Patients (%); Best overall response: Unable to evaluate (advanced solid tumors; [10]): 2 (50) Patients (%); Best overall response: Complete response (advanced solid tumors; [11]): 0 Patients (%); Best overall response: Partial response (advanced solid tumors; [11]): 0 Patients (%); Best overall response: Progressive disease (advanced solid tumors; [11]): 2 (50) Patients (%); Best overall response: Stable disease (advanced solid tumors; [11]): 2 (50) Patients (%); Best overall response: Unable to evaluate (advanced solid tumors; [11]): 0 Patients (%); Progressive disease (advanced solid tumors; dose-escalation phase (12 patients of 50)): 24%; Stable disease (best response) (advanced solid tumors; dose-escalation phase, RECIST 1.1 (29 patients of 50)): 58%; Tumor response, one patient with TNBC ([2]; 40 mg + G-CSF, RECIST 1.0 (local read)): partial response per RECIST 1.0 (local read) that was not confirmed per RECIST 1.1 (central read); Progression-free survival, median (80% CI) ([2]; Central read, RECIST 1.1, Kaplan-Meier, expansion 40 mg + G-CSF, TNBC (n = 14)): 7.6 (4.1–23.6) weeks; Best overall response: Complete response [2, 12]: 0 Patients (%); Best overall response: Not evaluable (postbaseline scan not readable) [2, 12]: 3 (21) Patients (%); Best overall response: Partial response [2, 12]: 0 Patients (%); Best overall response: Progressive disease [2, 12]: 4 (29) Patients (%); Best overall response: Stable disease [2, 12]: 7 (50) Patients (%); Best overall response: Complete response [2, 13]: 0 Patients (%); Best overall response: Not evaluable (postbaseline scan not readable) [2, 13]: 3 (21) Patients (%); Best overall response: Partial response [2, 13]: 1 (7) Patients (%); Best overall response: Progressive disease [2, 13]: 5 (36) Patients (%); Best overall response: Stable disease [2, 13]: 5 (36) Patients (%); Objective responses ([2]; RECIST 1.1 (central read), TNBC): No objective responses; also recorded: No patients with TNBC had an objective response; Died or had progressive disease ([2]; RECIST 1.1 (central read), TNBC (7 of 14)): 50.0%; Stable disease as best overall tumor response ([2]; RECIST 1.1, TNBC (7 of 14)): 50.0%; Progression-free survival, median (80% CI) ([3]; Central read, RECIST 1.1, Kaplan-Meier, expansion 40 mg + G-CSF, CRPC (n = 12)): 32.4 (15.7–39.6) weeks; Best overall response: Complete response [3, 14]: 0 Patients (%); Best overall response: Not evaluable (postbaseline scan not readable) [3, 14]: 2 (17) Patients (%); Best overall response: Partial response [3, 14]: 0 Patients (%); Best overall response: Progressive disease [3, 14]: 1 (8) Patients (%); Best overall response: Stable disease [3, 14]: 9 (75) Patients (%); Best overall response: Complete response [3, 15]: 0 Patients (%); Best overall response: Not evaluable (postbaseline scan not readable) [3, 15]: 1 (8) Patients (%); Best overall response: Partial response [3, 15]: 0 Patients (%); Best overall response: Progressive disease [3, 15]: 3 (25) Patients (%); Best overall response: Stable disease [3, 15]: 8 (67) Patients (%); Objective responses ([3]; RECIST 1.1, CRPC): No objective responses; 50% inhibitory concentration for the in vivo inhibition of p-histone H3 (p-histone H3): 273 ng/mL; Proliferation of tumor cell lines [4]: inhibited the proliferation; Growth of xenografts [5]: inhibited growth; Sensitivity to AMG 900 compared with cell lines without such mutations [6]: greater sensitivity
